Assay results published in ChEMBL document CHEMBL4706613, “Novel 3-substituted coumarins as selective human carbonic anhydrase IX and XII inhibitors: Synthesis, biological and molecular dynamics analysis” (Eur J Med Chem, 2021).

Experiments:
Carbonic anhydrase 2 [1] = biological target: T1, Carbonic anhydrase 2 (Homo sapiens, UniProt P00918); assay: Inhibition of human CA2 preincubated for 6 hrs by phenol red dye based stopped flow CO2 hydration assay
How it was run: (§1)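 Ki values are the mean of three separate assays, with errors within ±5–10% of the reported values. Coumarin derivatives were incubated with the enzyme for 6 h before measurement.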

Carbonic anhydrase 12 = Carbonic anhydrase 12 (Homo sapiens, UniProt O43570); assay: Inhibition of human CA12 preincubated for 6 hrs by phenol red dye based stopped flow CO2 hydration assay
Carbonic anhydrase 9 [2] = biological target: T2, Carbonic anhydrase 9 (Homo sapiens, UniProt Q16790); assay: Inhibition of human CA9 preincubated for 6 hrs by phenol red dye based stopped flow CO2 hydration assay; how it was run: as §1
Carbonic anhydrase 1 [3] = biological target: T3, Carbonic anhydrase 1 (Homo sapiens, UniProt P00915); assay: Inhibition of human CA1 preincubated for 6 hrs by phenol red dye based stopped flow CO2 hydration assay; how it was run: as §1
Carbonic anhydrase 9 [4] = biological target: T2, Carbonic anhydrase 9; assay: Inhibition of human CA9 preincubated for 15 mins by phenol red dye based stopped flow CO2 hydration assay
Carbonic anhydrase 1 [5] = biological target: T3, Carbonic anhydrase 1; assay: Inhibition of human CA1 preincubated for 15 mins by phenol red dye based stopped flow CO2 hydration assay
Carbonic anhydrase 2 [6] = biological target: T1, Carbonic anhydrase 2; assay: Inhibition of human CA2 preincubated for 15 mins by phenol red dye based stopped flow CO2 hydration assay

T3 sequence (P00915 whole entry): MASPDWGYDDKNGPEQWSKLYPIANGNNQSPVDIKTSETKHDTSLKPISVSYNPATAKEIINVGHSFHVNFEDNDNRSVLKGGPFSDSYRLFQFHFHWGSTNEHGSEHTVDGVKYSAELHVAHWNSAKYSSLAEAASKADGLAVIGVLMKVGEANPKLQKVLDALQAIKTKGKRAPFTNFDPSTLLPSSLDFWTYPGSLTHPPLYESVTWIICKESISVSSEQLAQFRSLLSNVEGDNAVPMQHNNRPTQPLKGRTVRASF
Chain of Carbonic anhydrase 12 (O43570 whole entry): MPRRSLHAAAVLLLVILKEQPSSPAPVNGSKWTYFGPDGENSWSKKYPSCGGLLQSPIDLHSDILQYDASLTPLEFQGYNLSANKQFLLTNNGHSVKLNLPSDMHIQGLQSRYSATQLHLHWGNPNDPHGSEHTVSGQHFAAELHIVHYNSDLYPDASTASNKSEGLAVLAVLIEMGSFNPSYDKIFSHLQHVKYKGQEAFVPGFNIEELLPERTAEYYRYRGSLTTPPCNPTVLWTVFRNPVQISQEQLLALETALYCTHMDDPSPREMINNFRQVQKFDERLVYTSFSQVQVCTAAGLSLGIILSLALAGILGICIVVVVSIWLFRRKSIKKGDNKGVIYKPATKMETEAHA

SMILES | Ki (Carbonic anhydrase 2 [1]) [nM] | Ki (Carbonic anhydrase 12) [nM] | Ki (Carbonic anhydrase 9 [2]) [nM] | Ki (Carbonic anhydrase 1 [3]) [nM] | Ki (Carbonic anhydrase 9 [4]) [nM] | Ki (Carbonic anhydrase 1 [5]) [nM] | Ki (Carbonic anhydrase 2 [6]) [nM]
C/C(=N\Nc1ccc(S(N)(=O)=O)cc1)c1cc2ccccc2oc1=O | – | – | – | – | 43.8 | – | –
C/C(=N\Nc1ccc(S(N)(=O)=O)cc1)c1cc2cc(Br)ccc2oc1=O | – | – | – | – | 24.2 | – | –
NS(=O)(=O)c1ccc(N/N=C(\CS(=O)(=O)c2ccccc2)c2cc3cc(Br)ccc3oc2=O)cc1 | – | – | – | – | 63.6 | 3460 | 276
Cc1ccc(S(=O)(=O)CC(=O)c2cc3cc(Br)ccc3oc2=O)cc1 | > 100000 | – | 87.2 | > 100000 | – | – | –
C/C(=N\NC(=O)c1ccc(S(N)(=O)=O)cc1)c1cc2ccccc2oc1=O | – | – | – | – | 31.6 | 77.6 | 26.3
Cc1ccc(S(=O)(=O)C/C(=N\NC(=O)c2ccc(S(N)(=O)=O)cc2)c2cc3ccccc3oc2=O)cc1 | – | – | – | – | 42.1 | 1350 | 365
O=c1oc2ccc(Br)cc2cc1/C(CS(=O)(=O)c1ccccc1)=N/Nc1ccccc1 | > 100000 | – | 4640 | > 100000 | – | – | –
Cc1ccc(S(=O)(=O)C/C(=N\Nc2ccc(S(N)(=O)=O)cc2)c2cc3cc(Br)ccc3oc2=O)cc1 | – | – | – | – | – | 3960 | 538
Cc1ccc(S(=O)(=O)C/C(=N\Nc2ccc(S(N)(=O)=O)cc2)c2cc3ccccc3oc2=O)cc1 | – | – | – | – | 76 | 2600 | 560
C/C(=N\NC(=O)c1ccc(S(N)(=O)=O)cc1)c1cc2cc(Br)ccc2oc1=O | – | – | – | – | 19.8 | 92.5 | 12.1
Cc1ccc(S(=O)(=O)C/C(=N\Nc2ccccc2)c2cc3cc(Br)ccc3oc2=O)cc1 | > 100000 | – | 8110 | > 100000 | – | – | –
O=C(N/N=C(\CS(=O)(=O)c1ccccc1)c1cc2cc(Br)ccc2oc1=O)c1ccccc1 | > 100000 | – | 8860 | > 100000 | – | – | –

Continued, values first:

Ki (Carbonic anhydrase 2 [1]) [nM] | Ki (Carbonic anhydrase 12) [nM] | Ki (Carbonic anhydrase 9 [2]) [nM] | Ki (Carbonic anhydrase 1 [3]) [nM] | Ki (Carbonic anhydrase 9 [4]) [nM] | Ki (Carbonic anhydrase 1 [5]) [nM] | Ki (Carbonic anhydrase 2 [6]) [nM] | SMILES
> 100000 | 60.1 | 41.4 | > 100000 | – | – | – | O=C(CS(=O)(=O)c1ccccc1)c1cc2ccccc2oc1=O
> 100000 | – | 16000 | > 100000 | – | – | – | O=C(N/N=C(\CS(=O)(=O)c1ccccc1)c1cc2ccccc2oc1=O)c1ccccc1
> 100000 | – | 1500 | > 100000 | – | – | – | O=c1oc2ccccc2cc1/C(CS(=O)(=O)c1ccccc1)=N/Nc1ccccc1
> 100000 | – | 3940 | > 100000 | – | – | – | Cc1ccc(S(=O)(=O)C/C(=N\Nc2ccccc2)c2cc3ccccc3oc2=O)cc1
– | – | – | – | 18.6 | 1540 | 225 | NS(=O)(=O)c1ccc(C(=O)N/N=C(\CS(=O)(=O)c2ccccc2)c2cc3ccccc3oc2=O)cc1
– | – | – | – | 89.1 | 824 | 442 | NS(=O)(=O)c1ccc(N/N=C(\CS(=O)(=O)c2ccccc2)c2cc3ccccc3oc2=O)cc1
> 100000 | – | 76.6 | > 100000 | – | – | – | O=C(CS(=O)(=O)c1ccccc1)c1cc2cc(Br)ccc2oc1=O
> 100000 | – | 66.3 | > 100000 | – | – | – | Cc1ccc(S(=O)(=O)CC(=O)c2cc3ccccc3oc2=O)cc1
